Published values gathered from unrelated publications.
Compare with care: the assays were run in different laboratories.
Cell line: HeLa
Observed: cell growth or viability

SMILES | assay | setting | IC50 [µM]
COc1cc([C@@H]2c3cc4c(cc3[C@@H](O[C@@H]3O[C@@H]5CO[C@@H](C)O[C@H]5[C@H](O)[C@H]3O)[C@H]3COC(=O)[C@H]23)OCO4)cc(OC)c1O | MTT | 48 h | 3.9
CN1C(=O)C(=O)c2cc3c(c4c2c1cc1ccccc14)OCO3 | MTT | 75 h | 56.9
CNC(=S)N/N=C/c1cccc2cc3ccccc3nc12 | MTT | 48 h | 21.8
CCC(=CCc1c(O)cc2c(c1O)C(=O)CC(c1ccc(O)cc1)O2)CC (stereo in doubt) | MTT | 48 h | 19.1
O=C(Cn1cc(COc2ncnc3[nH]cnc23)nn1)Nc1ccc([N+](=O)[O-])cc1 | MTT |  | 10.4
COc1cccc2c1C(=O)c1c(O)c3c(c(O)c1C2=O)C[C@@](O)(C(=O)CO)C[C@@H]3O[C@H]1C[C@H](N)[C@H](O)[C@H](C)O1 |  |  | 0.03
Fc1ccccc1Nc1nc(-c2ccncc2)nc2c1CNCC2 | MTT |  | > 100
CC(C)CCOc1cc(C(=O)C[n+]2ccn(CCC(C)C)c2)c(OCCC(C)C)c2ccccc12 | MTT | 24 h | 10.1
S=C(N/N=C/c1cccc2cc3ccccc3nc12)Nc1ccccc1 | MTT | 48 h | 28.3
COc1cccc2c1C(=O)c1c(O)c3c(c(O)c1C2=O)C[C@@](O)(C(=O)CO)C[C@@H]3O[C@H]1C[C@H](N)[C@H](O)[C@H](C)O1 | MTT |  | 6.89
CN(C)C1CCc2[nH]c3c(C(N)=O)ccc(-c4ccccc4Cl)c3c2C1 (centres unmarked) |  |  | 0.19
CC(C)CCOc1cc(C[n+]2c(C(C)C)n(CCC(C)C)c3ccccc32)c(OCCC(C)C)c2ccccc12 | MTT | 24 h | 6.8
Fc1ccc(NC(=S)N/N=C/c2cccc3cc4ccccc4nc23)cc1 | MTT | 48 h | 18.4
CC(C)CCOc1cc(C[n+]2c(-c3ccc(F)cc3)n(CCC(C)C)c3ccccc32)c(OCCC(C)C)c2ccccc12 | MTT | 24 h | 9.4
COc1ccc(CNC(=O)Cn2cc(COc3ncnc4[nH]cnc34)nn2)cc1 | MTT |  | 29.6
CCC(=CCc1c(O)cc2c(c1O)C(=O)C[C@H](c1ccccc1O)O2)CC | MTT |  | 37.4
CN(C)C(=S)[N-]N=C(c1ccccn1)c1ccccn1.[O]=[V+]=[O] | MTT | 48 h | 42.9
CC(C)CCOc1cc(C(=O)C[n+]2cn(C)c3ccccc32)c(OCCC(C)C)c2ccccc12 | MTT | 24 h | 13.9
COc1cccc(-c2cc(NCc3ccc4c(c3)OCO4)nc(N)n2)c1 | CCK-8 | 72 h | 0.188
C=C[C@]1(C)C=C2CC[C@H]3C(C)(C)CCC[C@]3(C)[C@H]2CC1 | MTT | 75 h | 130
CC(C)CCOc1cc(C[n+]2cn(CCC(C)C)c3cc(Br)c(Br)cc32)c(OCCC(C)C)c2ccccc12 | MTT | 24 h | 7.2
COc1cccc(Nc2nc(-c3ccncc3)nc3c2CNCC3)c1 | MTT |  | 23.2
CC(C)CCOc1cc(C[n+]2cn(CCC(C)C)c3cc(-c4ccccc4)c(-c4ccccc4)cc32)c(OCCC(C)C)c2ccccc12 | MTT | 24 h | 11.2
Cc1sc2c(c1C)C(c1ccc(Cl)cc1)=N[C@@H](CC(=O)NCCCCNC(=O)COc1cccc3c1C(=O)N(C1CCC(=O)NC1=O)C3=O)c1nnc(C)n1-2 (some centres unmarked) | CCK-8 | 72 h | > 10
CC(=O)O[C@H]1C(=O)[C@@]2(C)[C@H]([C@H](OC(=O)c3ccccc3)[C@]3(O)C[C@H](OC(=O)[C@H](O)[C@@H](NC(=O)c4ccccc4)c4ccccc4)C(C)=C1C3(C)C)[C@]1(OC(C)=O)CO[C@@H]1C[C@@H]2O | MTT | 48 h | 15.8
CC(C)CCn1c[n+](CC(=O)c2cc(OC(C)C)c3ccccc3c2OC(C)C)c2ccccc21 | MTT | 24 h | 12.9
CN(C)c1cccc(Nc2nc(-c3ccncc3)nc3c2CNCC3)c1 | MTT |  | 32.4
CC(C)CCOc1cc(C[n+]2c(CO)n(CCC(C)C)c3ccccc32)c(OCCC(C)C)c2ccccc12 | MTT | 24 h | 11.8
COc1ccc(NC(=S)N/N=C/c2cccc3cc4ccccc4nc23)cc1 | MTT | 48 h | 14.8
